Reference: publication PMC3348450 (Investigational New Drugs, 2011)

Key:
[1] = cited from earlier work
[2] = cited from earlier work; remark: listed apart in the source
[3] = Treatment-related adverse events; type: in vivo, human
How it was run: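 Adverse events were graded by CTCAE version 3.0 throughout both studies in 18 Japanese patients on the oral test compound, taken in the fed state. Study 1 gave 5 mg BID continuously, six patients first receiving a single 5-mg dose. Study 2 gave single 5-, 7- and 10-mg doses, then 5 mg BID. Titration was to 7 then 10 mg BID; reduction was to 3 or 2 mg BID.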

[4] = Treatment-related laboratory abnormalities, phase I Study 1 and Study 2; type: in vivo, human; conditions: treatment-related laboratory abnormality; pooled; N = 18
How it was run: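 Laboratory abnormalities were pooled across 18 Japanese patients with solid tumours from two studies. Patients took the oral test compound in the fed state: 5 mg BID continuous dosing, preceded by single doses in some patients (5 mg; or 5, 7 and 10 mg in Study 2). Dose could be raised to 7 then 10 mg BID, or cut to 3 or 2 mg BID for toxicity.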

[5] = Plasma pharmacokinetics of axitinib; type: in vivo, human
thyroid gland = test: Thyroid function tests; type: in vivo, human; conditions: two studies, 18 patients
How it was run: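 Study 1 measured TSH weekly in cycle 1, then every 2 weeks. Study 2 determined anti-TPO and antithyroglobulin antibody titres at screening, and measured TSH, free T3, free T4 and thyroglobulin weekly in cycle 1, then every 2 weeks. Study 2 also measured total cholesterol and CPK, monitored thyroid tests at every visit, and gave thyroid hormone replacement according to TSH to keep patients euthyroid.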

[6] = tested on: advanced malignant solid tumors; test: Preliminary antitumor activity; type: in vivo, human; conditions: 11 of 17 evaluable patients who had a target lesion
[7] = cited from earlier work; remark: listed apart in the source
[8] = Study 2 (N = 6), four patients received thyroid hormone replacement therapy
[9] = treatment-related, pooled, N = 18

Structure (SMILES): CNC(=O)c1cc(Oc2ccc(NC(=O)Nc3ccc(Cl)c(C(F)(F)F)c3)cc2)ccn1 [sorafenib]
- Hypothyroidism and thyroid dysfunction, patients [1]: ~ 20%
- Hemoglobin change in treated patients [2]: Elevation of hemoglobin

Structure (SMILES): CCN(CC)CCNC(=O)c1c(C)[nH]c(/C=C2\C(=O)Nc3ccc(F)cc32)c1C [sunitinib]
- Hypothyroidism and thyroid dysfunction, patients [1]: 36–85%
- Hemoglobin change in treated patients [2]: Elevation of hemoglobin

Structure (SMILES): CNC(=O)c1ccccc1Sc1ccc2c(/C=C/c3ccccn3)n[nH]c2c1 [axitinib, Axitinib]
- Grade 3/4 fatigue, patients ([3]; 18 patients): 28%
- Grade 3/4 hypertension, patients ([3]; 18 patients): 33%
- Grade 3/4 fatigue, patients ([3]; Study 1): 42%
- Treatment-related fatigue, all grades ([3]; Study 1 (N = 12)): 10 (83) n (%)
- Treatment-related fatigue, grade 3/4 ([3]; Study 1 (N = 12)): 5 (42) n (%)
- Treatment-related fatigue, all grades [3, 8]: 5 (83) n (%)
- Treatment-related fatigue, grade 3/4 [3, 8]: 0 n (%)
- Anorexia, patients ([3]; treatment-related, 18 patients): 72%
- Diarrhea, patients ([3]; treatment-related, 18 patients): 67%
- Hand–foot syndrome, patients ([3]; treatment-related, 18 patients): 67%
- Hypertension, patients ([3]; treatment-related, 18 patients): 61%
- Fatigue, all grades ([3]; treatment-related, pooled Study 1 and Study 2, N = 18): 15 (83) n (%)
- Anorexia, all grades [3, 9]: 13 (72) n (%)
- Constipation, all grades [3, 9]: 7 (39) n (%)
- Diarrhea, all grades [3, 9]: 12 (67) n (%)
- Epistaxis, all grades [3, 9]: 5 (28) n (%)
- Hand–foot syndrome, all grades [3, 9]: 12 (67) n (%)
- Hand–foot syndrome, grade 3/4 [3, 9]: 1 (6) n (%)
- Headache, all grades [3, 9]: 4 (22) n (%)
- Hoarseness, all grades [3, 9]: 9 (50) n (%)
- Hypertension, all grades [3, 9]: 11 (61) n (%)
- Nausea, all grades [3, 9]: 4 (22) n (%)
- Rash, all grades [3, 9]: 6 (33) n (%)
- Stomatitis, all grades [3, 9]: 10 (56) n (%)
- Fatigue (all grades), patients ([3]; treatment-related, two studies, 18 patients): 83%
- Anemia ([3]; two phase I studies): not reported as an adverse event
- ALP increased, all grades [4]: 4 (22) n (%)
- AST increased, all grades [4]: 4 (22) n (%)
- Blood glucose increased, all grades [4]: 5 (28) n (%)
- Blood glucose increased, grade 3/4 [4]: 0 n (%)
- Hematuria, all grades [4]: 7 (39) n (%)
- Lipase increased, all grades [4]: 6 (33) n (%)
- Lipase increased, grade 3/4 [4]: 0 n (%)
- Lymphocyte count decreased, all grades [4]: 1 (6) n (%)
- Lymphocyte count decreased, grade 3/4 [4]: 0 n (%)
- Neutrophil count decreased, all grades [4]: 3 (17) n (%)
- Neutrophil count decreased, grade 3/4 [4]: 1 (6) n (%)
- Platelet count decreased, all grades [4]: 6 (33) n (%)
- Platelet count decreased, grade 3/4 [4]: 0 n (%)
- Proteinuria, all grades [4]: 9 (50) n (%)
- TSH decreased, all grades [4]: 4 (22) n (%)
- TSH increased, all grades [4]: 13 (72) n (%)
- AUC ([5]; human, plasma, oral, 5 mg): 138 ng·h/mL
- Tmax ([5]; human, plasma, oral, 5 mg): 4.04 h
- half-life ([5]; human, plasma, oral, 10 mg): 4.8 to 5.9 h
- Time after administration at which plasma concentration reached maximum (Cmax) ([5]; single dose 5, 7, 10 mg, Study 2): ~ 4 h
- Dose linearity of plasma pharmacokinetics ([5]; single dosing of 5 mg, 7 mg and 10 mg): generally linear
- Patients with elevation of TSH above the upper limit of normal range (thyroid gland): 89%
- Evaluable patients with a reduction in tumor size [6]: 65%
- Plasma exposure, fed state versus shorter fasting durations ([7]; 2 h before and 2 h after dosing, and 1 h before and 1 h after dosing): no difference in exposure
- Plasma exposure, fed state versus overnight fasting state ([7]; Western healthy volunteers): lower plasma exposure
- Hemoglobin change in treated patients [2]: Elevation of hemoglobin
